Sequences and labels used below:
B1: tRNA (parent)
chain: GUUCCGUUGGCGUAAUGGUAACGCGUCUCCCUCCUAAGGAGAAGACUGCGGGUUCGAGUCCCGUACGGAACG

This sample holds only a part of the variants without activity.

The variants in this data set derive from B1. The data set can be described thus: yeast fitness relative to wild type (ratio to wild type); higher = fitter; tRNA-Arg(CCU), competitive growth, 37 C, YPD. The method in brief:
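Variants of the tRNA-Arg(CCU) gene, chemically synthesised with a 3% per-site mutation rate at 69 sites, were placed at the native genomic locus in Saccharomyces cerevisiae. The pooled strains were competed in YPD at 37°C for 24 hours in six parallel replicates. Gene amplicons from the start population and from each end population were read by 100-nucleotide paired-end sequencing. Darwinian fitness relative to wild type came from changes in genotype frequencies; genotypes needed ≥ 100 starting reads, and estimates < 0.5 were set to 0.5.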
Take GUGCCGUUGGCGUAAUGGUAACGCGUAUCCCUCCUAAGGAGAAGACUGCGGGUUCGAGUCAUGUACGGAACG: the yeast fitness is no more than 0.5.

GUUCCGUUGGCGUCAUGGUAACGCGUCUCCUUCCUAAGGAGAAGACUGCGGGUUCGAGUCCCGUACGGAGCG: the yeast fitness came out at 0.612.

As to GUUCCGUUGGCGUAAUGGUAACGCGUCUCCCUCCUAAGGAGAAGACUGCGGAUUCGAGACCCGUACGGCACG, the yeast fitness is 0.571.

On to GUUCCGUAAGCGUAAUGGUACCGCGUCUCCCUCCUAAGGAGAAGACUGCGGGUUCGAGUCCCGUACGGAACG, for which the yeast fitness was no more than 0.5.

Consider GUUACGUUGGCGUAAUGGUAACGCGUCUCCCUCCUAAGGUGAGGACUGCGGGUUCGAGUCCCGUUCGGAACG, for which the yeast fitness is no more than 0.5.

For GAUCCGUUGGCGUAAUGGUAACGCGUCUCCCUCCUUAGGAGAAGACUGCGGGUUCGAGUCCCGUACGGAACG, the yeast fitness was found to be 0.596.

With GUUCCGUUGGCGCAAUGGUAACGCGUCUCCCUCCUAAGGAGAAGACUGCGGGUUCGAGUCCCGUACGGAUCG, the yeast fitness is 0.945.

Turning to GUUUCGUUGGAAUAAUGGUAACGCGUCUCCCUCCUAAGGAGAAGACUACGGGUUCGAGUCCCGUACAGAACG, the yeast fitness was no more than 0.5.

As to GUUCCGUUGGCGUAAUGGUAACGCGUCUCCCUCCUAAAGAGAAGACUGCGGGUUCGAGUCCCGUACGGUACG, the yeast fitness is 1.04.

For GUUCCGUUAGCGUAAUGGUAACGCGUCUGCCUCCUAAGGAGAAGACUGCGGGUUCGGGUCCCGUACGGAACG, the yeast fitness was no more than 0.5.

GUUCCGUUGGCGUAAUGAUAUCGCGUCUCCCUCCUAAGGAGAAGACUGCGGGUUCGAGUCCCGUACGGAACG: the yeast fitness stood at 0.528.

Consider GAUGCGUUGGCGUAAUGGUAACGCGUCUCCCUCCUAACGAGAAGUCUGCCGAUUCGAGUCCCGUACGGAACG, for which the yeast fitness came out at 0.849.

As to GUUCCGUUGGCGUAAUGGUAACGCGUCUCCCUCCUAAGGAGAAGACUGCGGGUCCGAGUCCCAUACGGAACG, the yeast fitness came to 0.701.

In the case of GUUCCGUAGGUGUAAUGGUGACGCCUCUCCCUCCUAAGCAGAAGACUGCGGGUUCGAGUCCCGUACGGAACG, the yeast fitness was no more than 0.5.

For GUUCCGUUGGCGUAAUGGUAACGCGUCUCCCUCCUAAGGAGAAGAAUGCGGAUUCGACUCCCGUACGGAACG, the yeast fitness is 0.742.

As to GUUUCGUUGGCGUAAUGGUAACGCGUAUCCCUCCUAAGGCGAAGACUGCGGGUUCGAGUCCCGUACGGAACG, the yeast fitness was no more than 0.5.

With GCUCCGUUGGCGUAAUGGUAACGCGUCUCCCUCCUAAGGAGAAGACGGCGGGUUCGAGUCCCGUACGGAACG, the yeast fitness was 0.626.

For GUUCGGUUCGCGUAAUGGUAACGCGUCCCCCUCCUAAGGAGAAGACUGCGGGUUUGAGUCCCGUACGGAACG, the yeast fitness was no more than 0.5.

For GUUCCGUUGGCGUAAUGGUAACGCGUCCCCCUCCUAAGGAGAAGACUGCGGGUUCGAGUCACGUACGGAACG, the yeast fitness is 0.765.

GUUCCGUUGGCGUCAUGGUAACGCGUCUACCUCCUAAGGAGAAGACUACAGGUUCGAGUCCCGUACGGAACG: the yeast fitness is no more than 0.5.

As for GUUCCAUUGGCGUCAUGGUAACGCGUCUCCCUCCUAAGGUGAGGACUACGGGUUCGAGUCCCGUACGGAACG, the yeast fitness turned out to be 0.607.

GUUCCGUUAGCGUAAUGGUAACGCGUCUCCCUCCUAAGGAGAAGUCUGCAGGUUCGACUCCCGUACGGAACG: the yeast fitness was determined as 0.975.

As to GUUCCGUUGGCGUAAUAGUAACGCGACUCCCUCCUAAGGAGAAGACUGCGGGUUCGAGUCCUGUACGGAACG, the yeast fitness was 0.614.

As for GUUCCGUUGGCGUAAUGGUAACGCGUCUCCCUCCUAAGGCGAAGACUGCGGGUUCGAGUUCCGUACAGAACG, the yeast fitness is no more than 0.5.

With GUUCCGUUGGCGUAAAGGUAACGCGUCUCCCUCCUAAGGAGAAGAUUGCGGGUUAGAGUCCCGUACGGAACG, the yeast fitness is no more than 0.5.

Regarding GUUCCGCUGGCGUAAUGGUAACGCGUCUCCCUCCUAAGGAGAAGACUGCGGGUUCGAGUCCCGUACGGAGCG, the yeast fitness is 0.879.

As to GUUCCGUUGGCGUAAUGGUAACGCGUCUCCCUACUAAGAAGAAGACUGCCGGUUCGAGUCCCGUACCGAACG, the yeast fitness worked out at 0.573.

As for GUUCCGUUGGCGUAAUGGUAACGCGUCUCCCUCCUGAGGAGAAGGCUGUGGGUUCGAGUCCCGUACGGAACG, the yeast fitness came out at 0.578.

Regarding GUUCCGUUGGCGUAAUGGUAACGCGUGUCCCUCCUAAGGAGAAGACUGCGGGUUCGAGUCCCGUAAGGAACG, the yeast fitness was no more than 0.5.

Take GUUUCGUUGGCGUAAUGGUAACGCGUCCCACUCCUAAGGAGAAGACUGCGGGUUCGAGUCCCGUACGGAACG: the yeast fitness turned out to be 0.755.

GUUUCGUUGGCGUAAUGGUAACGCGUCUCCCUCCUAAGGAGAAGACUGCGGAUUCGAGUCCCGUACGGACCG: the yeast fitness was 0.646.

Consider GUUCCGUUGGCGUAAUGGUAACGCGUCUUCCUACUAAGGAGAAGACUGCGGGUUCGAGUCCCCUCAGGAACG, for which the yeast fitness was no more than 0.5.

As to GUUCCGCUGGCGUAAUGGUAACGAGUCUCCCUCCUAAGGAGAAGACUGCGGGUUCGAGUCCCGUACGAAACG, the yeast fitness was no more than 0.5.

GUUUCGUUGGCGUAAUGGUAACGCGUCUCCCUCCUAAGGAGAAGACUGCGGGUUGGAGUCCCGUGCGGAACG: the yeast fitness was no more than 0.5.

In the case of GUUCCGUUGGCGUAAUGGUAACGCGUCUCCCGCCUAAGGAAAAGACUGCGGGUUCGAGUGCCGUGCGGAACG, the yeast fitness turned out to be 0.548.

Take GUUCCGUUGGCGUGAUGGUAACGCGUGUCCCUCGUAUGGAGAAGACUGCGGGUUCGAGUCCCGAACGGACCG: the yeast fitness was 0.522.

In the case of GUUCCGUGGGCGUGAUGGUAACGCGUCUCCCUCCUAAGGAGAAGAUUGCGGGUUAGAGUCCCGUAUGGAACG, the yeast fitness was no more than 0.5.

These data come from the RNAGym collection of RNA variant scans (doi:10.1126/science.aae0568).
